Only some compounds are listed: those with a hit (about 2.7% of all), similar ones and a draw of the others.
MC4R barr agon: human MC4R agonism via beta-arrestin; P32245; U2OS MC4R beta-arrestin complementation, luminescence; percent of melanotan II response, DMSO zero; activation, % at 8.9 µM; 360,000 tested, 0.98% active;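 active = activation above a per-plate cutoff, the mean activation of sample wells on that plate plus 3 SD, cut at about 8% in these data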
Target sequence (P32245 whole entry, looked up): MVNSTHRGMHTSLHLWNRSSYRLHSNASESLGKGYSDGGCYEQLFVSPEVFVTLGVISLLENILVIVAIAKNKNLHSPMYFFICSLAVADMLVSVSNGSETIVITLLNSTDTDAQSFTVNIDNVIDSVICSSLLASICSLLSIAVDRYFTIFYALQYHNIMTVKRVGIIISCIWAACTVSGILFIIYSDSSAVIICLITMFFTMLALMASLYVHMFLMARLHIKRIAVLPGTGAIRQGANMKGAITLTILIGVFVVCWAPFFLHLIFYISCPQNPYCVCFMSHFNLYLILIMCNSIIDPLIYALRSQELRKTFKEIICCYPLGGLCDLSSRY
m5-HT2A agonist: activates the mouse 5-HT2A serotonin receptor; activation, % at 7.6 µM; CHO-K1 mHTR2A beta-arrestin complementation, luminescence; percent of 30 µM serotonin response; P35363; 360,000 tested, 0.66% active;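 active = activation above a run cutoff, the mean activation of all tested compounds plus 3 SD, cut at about 14% in these data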
PREPL inhibitor: inhibits the human prolyl oligopeptidase-like enzyme | inhibition, % at 5.96 µM | 320,000 tested, 0.68% active | AID 2751 | recombinant PREPL, fluorescence polarization activity-based probe; in the data active = inhibition above about 43%
Hep lipid drop: hepatic lipid droplet formation modulation. 240,000 tested, 0.4% active. AML12 mouse hepatocytes, oleate lipid droplets, BODIPY imaging. inhibition, % at 6.5 µM;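 active = lipid droplet intensity inhibited by at least 50%, with more than 500 cells counted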
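Assay system: AML12 hepatocytes (mouse); Probe or stimulus: oleic acid at 100 µM to induce lipid droplet formation; Dosing: compound at 6.5 µM only; Schedule: compound with oleate, overnight; Detection: fluorescence imaging, 20x objective, two fields per well; Measure: % inhibition of lipid droplet signal.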
NTR1 ag: NTR1 (human) agonism | P30989 | NTR1-U2OS beta-arrestin-GFP spot imaging, agonist mode | activation, % at 20 µM | 330,000 tested, 0.17% active;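 active = activation at or above 40% of the spot to cytoplasm intensity ratio, with at least 20 cells analyzed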
MC4R antagonist: blocks human MC4R cAMP signaling | 360,000 tested, 0.48% active | AID 540295 | MC4R-expressing cells, MTII-stimulated cAMP, LANCE TR-FRET | P32245 | inhibition, % at 6.5 µM;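 active = inhibition above its plate's cutoff, the mean of tested wells on that plate plus 3 SD, cut at about 29% in these data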
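System – human MC4R-expressing U2OS cells · Also added – Melanotan II · Dosing – one concentration, 6.5 µM nominal · Timing – 30-min compound, 1-h challenge, 1-h detection, room temperature · Measured by – Eu-cAMP/anti-cAMP TR-FRET, emission 671 nm · Replicates – singlicate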
MOR ag counter: OPRM1 agonism in mouse HTR2A counterscreen | AID 624380 | 2,300 tested, 5.3% active | activation, % at 9.3 µM | U2OS OPRM1 beta-arrestin PathHunter, luminescence; DMSO 0%, DAMGO 9.3 µM 100% | shares compounds with m5-HT2A agonist;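 active = mean activation above the mean of DMSO-only wells plus 3 SD, cut at about 0.5% in these data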
Target sequence (P35372 whole entry, looked up): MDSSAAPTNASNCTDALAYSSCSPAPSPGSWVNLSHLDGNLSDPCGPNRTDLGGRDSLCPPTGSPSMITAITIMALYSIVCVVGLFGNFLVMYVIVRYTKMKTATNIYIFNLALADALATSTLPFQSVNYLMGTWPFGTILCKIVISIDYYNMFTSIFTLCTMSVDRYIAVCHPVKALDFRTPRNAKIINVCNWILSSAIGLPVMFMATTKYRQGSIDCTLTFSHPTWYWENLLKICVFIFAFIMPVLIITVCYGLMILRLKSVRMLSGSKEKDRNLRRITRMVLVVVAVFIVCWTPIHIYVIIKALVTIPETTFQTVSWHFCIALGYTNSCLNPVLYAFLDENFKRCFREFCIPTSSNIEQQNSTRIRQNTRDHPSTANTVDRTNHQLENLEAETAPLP
HTR2A ag conf: mouse HTR2A agonism confirmed. shares compounds with m5-HT2A agonist. CHO-K1 PathHunter beta-arrestin recruitment, luminescence; DMSO 0%, 30 µM serotonin 100%. activation, % at 7.6 µM. 2,300 tested, 19% active. AID 624381;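 active = mean activation across triplicates above the hit threshold derived in the original primary screen, cut at about 15% in these data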
Of the large screens only hits and unclear results are named; the others gave an inactive call (follow-up assays come after a bar, where shown).

CC(C)CC(NC(=O)C1CCC(=O)N1)C(=O)NC(CC(C)C)C(=O)N1CCCC1C(N)=O (stereo unspecified)	none
Cc1ccc(Cl)c(NC(=O)COC(=O)c2cc[n+]([O-])cc2)c1Cl	none (no result: Hep lipid drop)
CN(CCOc1ccc(Cl)cc1)C(=O)c1cc(S(=O)(=O)N2CCOCC2)ccc1N1CCCC1	m5-HT2A agonist 19.3 (no result: Hep lipid drop) | MOR ag counter inactive | HTR2A ag conf inactive
COc1ccc(/C(O)=C2/C(=O)C(=O)N(CCCN3CCOCC3)C2c2ccc(C(C)C)cc2)cc1 (stereo unspecified)	m5-HT2A agonist 15 (no result: PREPL inhibitor) | MOR ag counter inactive | HTR2A ag conf inactive
N#CC(=C(c1ccccc1)c1ccccc1)c1ccccc1	none (no result: PREPL inhibitor, Hep lipid drop, NTR1 ag)
Cc1ccc(NC(=O)CCn2c(=S)oc3ccccc32)cc1	none
COc1ccc(S(=O)(=O)Cc2ccc(C(=O)N3CCOCC3)o2)cc1	m5-HT2A agonist 17 | MOR ag counter inactive | HTR2A ag conf inactive
CCOC(=O)c1cnc2ccc(C(=O)OC)cc2c1Nc1cccc(C(=O)O)c1	none
OCCNc1ncnc2c1c(-c1ccccc1)c(-c1ccccc1)n2Cc1ccco1	m5-HT2A agonist 14.5 | MOR ag counter inactive | HTR2A ag conf inactive
CC(C)(C)OC(=O)NCCc1nnc(SCc2c(Cl)cccc2Cl)o1	m5-HT2A agonist 15 | MOR ag counter inactive | HTR2A ag conf inactive
O=C(Nc1cnc2ccccn2c1=O)c1ccc(F)cc1	m5-HT2A agonist 17 | MOR ag counter inactive | HTR2A ag conf inactive
O=C(CN1C(=O)C2C3CC(C(Br)C3Br)C2C1=O)Nc1ccc(C(=O)O)cc1 (stereo unspecified)	none (no result: Hep lipid drop)
Cc1ccccc1-n1ncc2c1CC(C)(C)CC2NC(=O)C1CCC1 (stereo unspecified)	none
Cc1ccc2c(CN3CCN(c4ccc(Cl)c(Cl)c4)CC3)cc(=O)oc2c1	m5-HT2A agonist 18 (no result: MC4R barr agon, PREPL inhibitor, Hep lipid drop, NTR1 ag, MC4R antagonist) | MOR ag counter inactive | HTR2A ag conf inactive
C#CCOCCOCCOCCNc1nc(N2CCN(C(=O)CCCCCCCCCCNC(=O)[C@@H](CCC(=O)O)n3cc(CCCCCN)nn3)CC2)nc(N2CCN(C(=O)CCCCCCCCCCNC(=O)[C@H](CCCCN)n3cc(C[C@@H](C)CC)nn3)CC2)n1	none (no result: Hep lipid drop)
CCCS(=O)(=O)NC(=O)C1(C)CCCN(C(=O)c2ccccc2C(F)(F)F)C1 (stereo unspecified)	m5-HT2A agonist 20 (no result: PREPL inhibitor, Hep lipid drop, NTR1 ag) | MOR ag counter inactive | HTR2A ag conf inactive
NC(=O)c1ccc(NC(=O)COC(=O)CCC2CCCCC2)cc1	none (no result: Hep lipid drop)
COc1ccc(/C=C2\COc3ccccc3C2=O)cc1OC	none
COc1ccc(OCC(O)Cn2c(Br)nc3c2c(=O)[nH]c(=O)n3C)cc1 (stereo unspecified)	none
Cc1ccc(NC(=O)COc2ccc(S(=O)(=O)N3CCOCC3)cc2)cc1	m5-HT2A agonist 20 (no result: Hep lipid drop) | MOR ag counter inactive | HTR2A ag conf inactive
Cc1ccc(S(=O)(=O)c2cnc(-c3ccccc3)nc2N2CCN(C)CC2)cc1	m5-HT2A agonist 51 | MOR ag counter inactive | HTR2A ag conf 17
C=CCN=c1scc(-c2ccco2)n1/N=C/c1ccc(O)c(O)c1O	m5-HT2A agonist 16 | MOR ag counter 1.9 | HTR2A ag conf 129
COc1cccc(C(=O)Nc2nnc(S(=O)(=O)N(C)Cc3ccccc3)s2)c1	m5-HT2A agonist 22 | MOR ag counter inactive | HTR2A ag conf inactive
CCOC(=O)c1ccc2[nH]c3c(c2c1)CCCC3	none
Cc1ccc2c(c1)C(c1ccccc1)N(C(=O)c1ccc(Br)o1)CC(=O)N2 (stereo unspecified)	m5-HT2A agonist 19 (no result: Hep lipid drop) | MOR ag counter inactive | HTR2A ag conf inactive
COc1ccc(-c2cc(C)no2)cc1S(=O)(=O)NCCCN1CCN(c2ccccc2)CC1	m5-HT2A agonist 17 | MOR ag counter inactive | HTR2A ag conf 26
CCc1nnc(NC(=O)CCC(=O)N2CCN(Cc3ccccc3)CC2)s1	m5-HT2A agonist 16 (no result: Hep lipid drop) | MOR ag counter inactive | HTR2A ag conf inactive
COc1cccc(CN2CCN(C(=S)NCc3ccc(Cl)cc3)CC2)c1	m5-HT2A agonist 29 | MOR ag counter 0.8 | HTR2A ag conf 25
CCc1c(C#N)c(SCCC(=O)Nc2ccc(C)cc2)nc2c1C(=O)CC(C)(C)C2	none
O=C(NCC(c1ccco1)N1CCN(c2ccccc2F)CC1)c1ccco1 (stereo unspecified)	m5-HT2A agonist 15 (no result: Hep lipid drop) | MOR ag counter inactive | HTR2A ag conf 36
C=CCSc1nsc(NC(=O)Nc2ccc(F)cc2)n1	m5-HT2A agonist 17 | MOR ag counter 0.8 | HTR2A ag conf 29
COCCCN1C(=O)C(=O)/C(=C(/O)c2ccc(S(=O)(=O)N3CCOCC3)cc2)C1c1ccc(C)cc1 (stereo unspecified)	m5-HT2A agonist 18 | MOR ag counter inactive | HTR2A ag conf inactive
COc1ccc(S(=O)(=O)N2CCOC2CNC(=O)C(=O)NCCCN2CCCC2=O)cc1OC (stereo unspecified)	none (no result: PREPL inhibitor, Hep lipid drop, NTR1 ag)
CCN1CCN(C(=S)Nc2cccc([N+](=O)[O-])c2)CC1	m5-HT2A agonist 25.6 | MOR ag counter inactive | HTR2A ag conf inactive
Cc1ccccc1OCC(=O)NCC(c1cccs1)N1CCOCC1 (stereo unspecified)	m5-HT2A agonist 18 (no result: Hep lipid drop) | MOR ag counter inactive | HTR2A ag conf inactive
CCC(C(=O)NC1CCCC1)N(C(=O)Cn1nnc(-c2ccc(C)o2)n1)c1cccc(OC)c1 (stereo unspecified)	none
Cc1nnc(SCC(=O)N(C)c2c(N)n(Cc3ccccc3)c(=O)[nH]c2=O)n1Cc1ccccc1	m5-HT2A agonist 29 | MOR ag counter inactive | HTR2A ag conf inactive
CC1CCN(c2c(NCC3CCC(C(=O)NCc4ccccc4Cl)CC3)c(=O)c2=O)CC1 (stereo unspecified)	m5-HT2A agonist 19 | MOR ag counter inactive | HTR2A ag conf inactive
Cc1csc2c(N3CCN(C(=O)Nc4ccccc4)CC3)ncnc12	m5-HT2A agonist 21 | MOR ag counter inactive | HTR2A ag conf inactive
C=CCn1c(N)c(C(=O)Nc2cccc(C)c2)c2nc3ccccc3nc21	m5-HT2A agonist 19.7 (no result: Hep lipid drop) | MOR ag counter inactive | HTR2A ag conf inactive
COc1ccc(C(CCN(Cc2ccc(OC)c(OC)c2)C(C)=O)c2ccccc2)cc1 (stereo unspecified)	none
CC(C)OC(=O)NC(Nc1ccccc1C(=O)O)(C(F)(F)F)C(F)(F)F	m5-HT2A agonist 22 | MOR ag counter inactive | HTR2A ag conf inactive
O=C(N/N=C/c1ccc(OC(=O)c2ccccc2)c([N+](=O)[O-])c1)c1ccc(O)cc1	m5-HT2A agonist 16 | MOR ag counter inactive | HTR2A ag conf inactive
CCOC(=O)C=C(C(=O)OCC)C(=O)OCC	none (no result: PREPL inhibitor, NTR1 ag)
